Source: publication PMC6701634 (Cell, 2018)
Blank lines part the entries; values can stand above or below the compound they belong to.

Columns and labels:
[1] = system: primary human leukemia cells from 5 individual patients; experiment: Ex vivo killing of primary human leukemia cells; assay type: cell-based; conditions: 18–20 hr; for leukemia cell apoptosis: comparable inhibitor concentrations
In short: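 BM mononuclear cells from newly diagnosed, untreated AML patients, isolated by Ficoll after BM biopsy. Used fresh or frozen; frozen cells thawed straight into IMDM with 50% FBS plus DNaseI. Viability stained with Annexin V and 7AAD after blocking with 20% human serum.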

[2] = system: primary leukemic BM cells isolated from MLL-AF9-induced AML mice; experiment: Ex vivo apoptosis; assay type: cell-based, mouse; conditions: 18 hr, Annexin V-positive cells
In short: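 Leukemic mice (>80% GFP+ in PB); BM flushed from femur and tibia, erythrocytes lysed, cells strained. Cells cultured in StemPro-34 with 10 ng/ml IL3, IL6, TPO and SCF, 1.5*10^5 cells per well. Treated 16–18 hr, 5% CO2, with DMSO stocks diluted 1:1000; DMSO-only control. Stained with Annexin V-PE and 7AAD; flow read-out of GFP and PE. Triplicates, mean ± SD.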

normal C57BL/6 mice = experiment: 7-day daily treatment for maximal tolerated dose; assay type: in vivo, mouse; conditions: 7 days
CKIδ = CKIδ (Homo sapiens, UniProt P48730); experiment: KINOMEscan binding assay; conditions: Figure 1C
CKIδ, sequence (P48730 whole entry): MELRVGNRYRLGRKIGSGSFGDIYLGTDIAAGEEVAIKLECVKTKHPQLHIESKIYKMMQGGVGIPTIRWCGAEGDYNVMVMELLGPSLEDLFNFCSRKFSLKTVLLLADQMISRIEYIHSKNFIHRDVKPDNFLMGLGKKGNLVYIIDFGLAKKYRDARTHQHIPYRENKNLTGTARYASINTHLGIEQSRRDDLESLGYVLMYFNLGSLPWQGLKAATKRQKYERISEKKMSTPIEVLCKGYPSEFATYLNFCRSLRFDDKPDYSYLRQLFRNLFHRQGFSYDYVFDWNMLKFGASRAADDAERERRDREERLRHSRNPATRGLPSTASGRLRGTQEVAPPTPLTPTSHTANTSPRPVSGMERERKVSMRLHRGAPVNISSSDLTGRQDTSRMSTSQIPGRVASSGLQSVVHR

CDK7 = CDK7 (Homo sapiens, UniProt P50613); experiment: KINOMEscan binding to transcriptional kinases; conditions: for CDK7 Kd (direct binding affinity): Figure 4D
CDK7, sequence (P50613 whole entry): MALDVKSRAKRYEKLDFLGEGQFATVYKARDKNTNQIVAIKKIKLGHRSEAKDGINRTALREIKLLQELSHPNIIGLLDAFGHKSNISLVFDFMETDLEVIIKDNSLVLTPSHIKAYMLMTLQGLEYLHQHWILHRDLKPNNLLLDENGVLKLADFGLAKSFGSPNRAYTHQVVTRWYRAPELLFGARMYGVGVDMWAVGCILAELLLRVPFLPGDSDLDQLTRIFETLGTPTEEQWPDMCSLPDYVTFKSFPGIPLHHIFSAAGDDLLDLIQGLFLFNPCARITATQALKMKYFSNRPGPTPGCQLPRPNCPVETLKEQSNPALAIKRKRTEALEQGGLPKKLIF

CDK9 = CDK9 (Homo sapiens, UniProt P50750); experiment: KINOMEscan binding to transcriptional kinases; conditions: for CDK9 Kd (direct binding affinity): Figure 4D
CDK9, sequence (P50750 whole entry): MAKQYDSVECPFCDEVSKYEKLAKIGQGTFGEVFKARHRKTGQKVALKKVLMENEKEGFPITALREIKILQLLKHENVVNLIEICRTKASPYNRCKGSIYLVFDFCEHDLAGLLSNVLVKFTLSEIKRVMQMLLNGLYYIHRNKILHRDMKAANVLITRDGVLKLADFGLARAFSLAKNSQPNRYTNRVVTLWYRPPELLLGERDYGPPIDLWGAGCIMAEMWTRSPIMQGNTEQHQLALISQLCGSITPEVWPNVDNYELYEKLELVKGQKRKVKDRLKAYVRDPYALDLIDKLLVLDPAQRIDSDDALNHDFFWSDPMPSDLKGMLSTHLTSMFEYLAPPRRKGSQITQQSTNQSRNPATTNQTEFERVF

CKIα [3] = target: CKIα (Homo sapiens, UniProt P48729); experiment: KINOMEscan binding assay; conditions: Figure 1C
CKIε = CKIε (Homo sapiens, UniProt P49674); experiment: KINOMEscan binding assay; conditions: Figure 1C
CKIε, sequence (P49674 whole entry): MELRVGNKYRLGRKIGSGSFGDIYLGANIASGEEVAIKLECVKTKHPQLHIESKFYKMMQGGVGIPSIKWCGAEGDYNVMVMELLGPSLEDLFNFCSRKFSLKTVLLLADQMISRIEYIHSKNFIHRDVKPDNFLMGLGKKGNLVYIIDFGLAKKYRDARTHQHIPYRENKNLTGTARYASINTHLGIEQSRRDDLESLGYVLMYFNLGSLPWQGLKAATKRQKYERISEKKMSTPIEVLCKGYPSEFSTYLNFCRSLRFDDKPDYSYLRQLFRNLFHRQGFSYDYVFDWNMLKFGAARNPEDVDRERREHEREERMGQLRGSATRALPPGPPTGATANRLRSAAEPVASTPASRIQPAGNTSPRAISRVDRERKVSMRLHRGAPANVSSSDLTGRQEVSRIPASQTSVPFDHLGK

GSK3α/β = experiment: KINOMEscan binding assay; conditions: Figure 1C
p53 in RKO cells = experiment: Western blot of RKO cells treated with A-series inhibitors; assay type: cell-based, human; conditions: 18 hr
In short: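 RKO cells grown in DMEM with 10% serum. Treated 18 hr with test compounds at several concentrations or DMSO. Lysates immunoblotted.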

[4] = system: MV4–11 cells (pSer2/5 CTD, DDR, p53, MDM2, caspase 3); experiment: Western blot of MV4–11 cells, single and combination treatment; assay type: cell-based, human; conditions: for DDR, p53, MDM2 and caspase 3 activation: MV4–11, single agent (BTX161 6 hr, iCDK9 4 hr, THZ1 4 hr)
In short: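 MV4–11 cells treated at several concentrations, alone or combined: CKIα degrader for 6 hr, CDK9 inhibitor for 4 hr, CDK7 inhibitor for 4 hr. Lysates immunoblotted, with PP2Ac as loading control.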

[5] = system: mouse splenic AML cells (MLL-AF9); experiment: Rapid-hit ex vivo AML killing assay; assay type: cell-based; conditions: 5 mins exposure, washout, further incubation
In short: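 Mouse AML cells were plated at 1.5 × 10^5 per 0.15 mL in StemPro-34 with IL3, IL6, TPO and SCF (10 ng/ml each) at 5% CO2. Test compound was added from DMSO stock diluted 1:1000, with DMSO alone as control. At the set times cells were spun, resuspended in drug-free medium and kept for 18 hr total. Cells were stained with Annexin V-PE/7AAD and read by flow for GFP and PE.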

[6] = system: MV4–11 cells (DDR, p53, MDM2, MYC, MCL1); experiment: Western blot of MV4–11 cells; assay type: cell-based, human; conditions: 6.5 hr
In short: (§1)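 MV4–11 cells were exposed to test compounds at set concentrations or DMSO for 6.5 hr and analysed by western blot, with PP2Ac as loading control.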

CDK11a = CDK11a (Homo sapiens, UniProt Q9UQ88); experiment: KINOMEscan binding to transcriptional kinases; conditions: Figure S4B
[7] = system: heavy burden MLL-AF9 leukemic mice; experiment: Acute in vivo anti-leukemic effect, single oral dose; design: species or system mouse
In short: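 MLL-AF9-IRES-GFP retrovirus-transduced BM cells were passaged through sublethally irradiated (500 rad) mice. 50,000 GFP+ BM cells were then injected IV into irradiated (250 rad) C57BL/6 WT mice aged 8–12 weeks. Mice with >80% GFP+ cells in PB got a single oral dose (e.g. 10 or 20 mg/kg) or vehicle and were sacrificed at short time points (5–6 or 16 hr). Read-outs: […], absolute BM GFP+ blast counts, H&E sections and blood smears; mean ± SD, N ≥ 3.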

[8] = system: MYC, MDM2, AXIN2, CCND1 mRNA in MV4–11 cells; experiment: qPCR mRNA analysis of MV4–11 cells; assay type: cell-based, human; conditions: 4 hr; A51 2μM, A86 2μM, BTX161 25μM
In short: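 MV4–11 cells were treated for 4 hr with test compounds or DMSO, and transcripts were measured by qPCR. Three replicates (N = 3) were run, given as mean ± SD and compared by Student's t test.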

CDK19 = CDK19 (Homo sapiens, UniProt Q9BWU1); experiment: KINOMEscan binding to transcriptional kinases; conditions: Figure S4B
CDK19, sequence (Q9BWU1 whole entry): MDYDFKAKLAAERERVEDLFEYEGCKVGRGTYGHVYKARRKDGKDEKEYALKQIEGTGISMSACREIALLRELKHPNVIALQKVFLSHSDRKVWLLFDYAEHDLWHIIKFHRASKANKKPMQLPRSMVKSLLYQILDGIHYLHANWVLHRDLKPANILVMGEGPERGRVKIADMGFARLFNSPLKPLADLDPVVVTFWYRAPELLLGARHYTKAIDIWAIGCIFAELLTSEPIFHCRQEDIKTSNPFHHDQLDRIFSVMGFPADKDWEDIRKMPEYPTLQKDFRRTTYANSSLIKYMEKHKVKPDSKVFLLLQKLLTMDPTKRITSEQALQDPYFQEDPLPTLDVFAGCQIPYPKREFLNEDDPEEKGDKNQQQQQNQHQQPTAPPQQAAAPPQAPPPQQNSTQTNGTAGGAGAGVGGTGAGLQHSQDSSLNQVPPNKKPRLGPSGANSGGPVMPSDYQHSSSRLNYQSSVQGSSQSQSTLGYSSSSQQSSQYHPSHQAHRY

CDK8 = CDK8 (Homo sapiens, UniProt P49336); experiment: KINOMEscan binding to transcriptional kinases; conditions: Figure S4B
CDK8, sequence (P49336 whole entry): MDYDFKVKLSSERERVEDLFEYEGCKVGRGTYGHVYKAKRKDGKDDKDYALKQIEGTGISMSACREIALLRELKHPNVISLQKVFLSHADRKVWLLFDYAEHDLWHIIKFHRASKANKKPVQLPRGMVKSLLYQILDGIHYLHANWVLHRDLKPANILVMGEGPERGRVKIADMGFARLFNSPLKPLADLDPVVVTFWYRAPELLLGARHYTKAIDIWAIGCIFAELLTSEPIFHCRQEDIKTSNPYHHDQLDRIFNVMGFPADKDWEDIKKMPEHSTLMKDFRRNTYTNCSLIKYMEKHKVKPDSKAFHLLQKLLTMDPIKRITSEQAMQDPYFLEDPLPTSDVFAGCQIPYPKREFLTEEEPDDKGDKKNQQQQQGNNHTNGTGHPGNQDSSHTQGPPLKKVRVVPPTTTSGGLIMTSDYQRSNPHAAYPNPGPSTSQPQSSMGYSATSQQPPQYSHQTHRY

CDK13 = CDK13 (Homo sapiens, UniProt Q14004); experiment: KINOMEscan binding to transcriptional kinases; conditions: Figure S4B
CDK13, sequence (Q14004 whole entry): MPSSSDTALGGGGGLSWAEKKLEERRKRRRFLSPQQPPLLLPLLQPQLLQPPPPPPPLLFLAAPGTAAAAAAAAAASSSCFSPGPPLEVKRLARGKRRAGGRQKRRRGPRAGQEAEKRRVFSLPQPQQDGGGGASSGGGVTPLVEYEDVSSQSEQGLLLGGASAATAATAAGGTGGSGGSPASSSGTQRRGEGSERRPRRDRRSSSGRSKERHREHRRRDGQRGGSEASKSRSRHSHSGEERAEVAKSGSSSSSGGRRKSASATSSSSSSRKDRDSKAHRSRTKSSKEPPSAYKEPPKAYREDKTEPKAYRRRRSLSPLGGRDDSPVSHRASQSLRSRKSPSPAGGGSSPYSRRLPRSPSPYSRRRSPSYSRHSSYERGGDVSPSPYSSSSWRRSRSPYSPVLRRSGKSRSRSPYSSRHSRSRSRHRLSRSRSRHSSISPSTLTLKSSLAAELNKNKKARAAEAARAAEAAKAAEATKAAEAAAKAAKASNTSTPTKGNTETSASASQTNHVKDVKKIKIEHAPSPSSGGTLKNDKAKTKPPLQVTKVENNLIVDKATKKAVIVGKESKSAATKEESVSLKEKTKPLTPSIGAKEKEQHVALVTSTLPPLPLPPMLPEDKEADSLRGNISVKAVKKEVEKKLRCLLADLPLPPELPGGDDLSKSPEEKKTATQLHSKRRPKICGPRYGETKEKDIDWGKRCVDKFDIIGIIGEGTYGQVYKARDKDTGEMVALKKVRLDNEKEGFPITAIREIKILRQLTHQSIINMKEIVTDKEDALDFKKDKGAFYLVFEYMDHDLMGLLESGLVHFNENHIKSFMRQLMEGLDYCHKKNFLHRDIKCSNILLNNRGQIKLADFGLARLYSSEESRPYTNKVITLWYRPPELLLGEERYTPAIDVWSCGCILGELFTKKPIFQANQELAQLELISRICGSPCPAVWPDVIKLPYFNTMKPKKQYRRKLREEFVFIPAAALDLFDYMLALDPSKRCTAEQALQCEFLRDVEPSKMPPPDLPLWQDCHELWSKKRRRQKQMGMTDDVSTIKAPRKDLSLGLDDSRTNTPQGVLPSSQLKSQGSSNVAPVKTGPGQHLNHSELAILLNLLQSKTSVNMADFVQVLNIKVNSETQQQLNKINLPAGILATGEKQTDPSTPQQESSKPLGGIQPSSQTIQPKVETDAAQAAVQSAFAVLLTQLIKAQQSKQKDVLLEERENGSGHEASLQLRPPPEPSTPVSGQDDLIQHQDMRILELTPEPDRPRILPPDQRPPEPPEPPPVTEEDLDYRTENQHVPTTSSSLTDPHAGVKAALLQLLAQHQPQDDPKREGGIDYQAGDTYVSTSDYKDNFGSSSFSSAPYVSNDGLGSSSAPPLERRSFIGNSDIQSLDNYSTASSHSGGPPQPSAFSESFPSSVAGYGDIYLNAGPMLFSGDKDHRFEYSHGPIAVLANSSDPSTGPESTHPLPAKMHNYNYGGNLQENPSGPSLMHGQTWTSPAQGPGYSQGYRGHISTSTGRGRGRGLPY

CDK11b = CDK11b (Homo sapiens, UniProt P21127); experiment: KINOMEscan binding to transcriptional kinases; conditions: Figure S4B
CDK11b, sequence (P21127 whole entry): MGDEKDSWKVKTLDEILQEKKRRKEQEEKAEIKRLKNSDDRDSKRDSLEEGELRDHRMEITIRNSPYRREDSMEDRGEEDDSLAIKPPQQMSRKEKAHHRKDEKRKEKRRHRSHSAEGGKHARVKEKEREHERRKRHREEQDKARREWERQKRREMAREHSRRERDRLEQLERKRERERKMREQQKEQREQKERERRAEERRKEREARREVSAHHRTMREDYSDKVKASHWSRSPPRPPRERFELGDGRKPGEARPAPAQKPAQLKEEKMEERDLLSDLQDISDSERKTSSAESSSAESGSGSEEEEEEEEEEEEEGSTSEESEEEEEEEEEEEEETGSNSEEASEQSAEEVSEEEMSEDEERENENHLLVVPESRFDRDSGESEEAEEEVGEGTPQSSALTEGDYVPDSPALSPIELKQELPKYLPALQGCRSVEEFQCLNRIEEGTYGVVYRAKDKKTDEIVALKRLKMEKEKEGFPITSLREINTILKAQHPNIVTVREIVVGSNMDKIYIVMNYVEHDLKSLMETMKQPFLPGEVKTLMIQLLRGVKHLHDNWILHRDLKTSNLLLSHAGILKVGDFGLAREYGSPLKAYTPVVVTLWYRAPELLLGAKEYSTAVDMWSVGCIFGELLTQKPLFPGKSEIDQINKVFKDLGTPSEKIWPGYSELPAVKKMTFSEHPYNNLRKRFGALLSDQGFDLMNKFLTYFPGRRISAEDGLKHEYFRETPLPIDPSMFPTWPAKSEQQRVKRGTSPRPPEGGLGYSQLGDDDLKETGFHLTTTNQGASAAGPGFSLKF

[9] = system: Pol II CTD phosphorylation at Ser2 and Ser5; experiment: Western blot of Pol II CTD phosphorylation, primary mouse AML cells; assay type: cell-based; conditions: ex vivo 6 hr
In short: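 Primary spleen cells from MLL-AF9 AML mice treated ex vivo for 6 hr with test compounds at several concentrations or DMSO. DMSO stocks diluted 1:1000 into medium. Immunoblot with PP2Ac as loading control.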

[10] = system: Pol II CTD phosphorylation at Ser2 and Ser5; experiment: Western blot of Pol II CTD phosphorylation, MV4–11 cells; assay type: cell-based; conditions: MV4–11 human AML cells
Myc, Mdm2, Mcl1 mRNA = experiment: qPCR analysis of mouse primary AML BM cells; assay type: cell-based; conditions: 1 μM, 4 hr ex vivo
In short: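 Primary BM AML cells from MLL-AF9 mice treated ex vivo for 4 hr with 1 μM test compound or DMSO (stocks diluted 1:1000). Myc, Mdm2, Mcl1 and Axin2 transcripts measured by qPCR. N = 3, mean ± SD, Student's t test.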

[11] = system: cKit^HiCD11b^Low progenitors from Tet2^−/−;Flt3^ITD mice; experiment: Ex vivo apoptotic killing of Tet2−/−; assay type: cell-based, mouse; conditions: 16 hr after treatment
CKIα [12] = experiment: Western blot of CKIα degradation in human AML cells; assay type: cell-based; conditions: MV4–11 cells, 6.5 hr
In short: as §1

Structure (SMILES): CO[C@@H]1[C@H](N(C)C(=O)c2ccccc2)C[C@H]2O[C@]1(C)n1c3ccccc3c3c4c(c5c6ccccc6n2c5c31)C(=O)NC4 [midostaurin, reference compound]
leukemia cell apoptosis [1]: but not by A64 or midostaurin

Structure (SMILES): Cn1ncc(-c2ccnc(N[C@H]3CC[C@H](N)CC3)n2)c1CC1CC1 [A14, (1R, 4R)-N^1-(4-(5-(cyclopropylmethyl)-1-methyl-1H-pyrazol-4-yl)pyrimidin-2-yl)cyclohexane-1,4-diamine]
concentration highly effective in inducing leukemia cell apoptosis [2]: ≤ 160 nM
effect on hematopoiesis at 5–10 mg/kg (normal C57BL/6 mice; 5–10 mg/kg): no adverse effect on hematopoiesis
effect on blood counts at doses above 10 mg/kg (normal C57BL/6 mice; doses above 10 mg/kg): transiently reduced the white blood cells (WBC) and platelet counts

affinity to CKIδ (CKIδ): high affinity
CDK7 Kd (direct binding affinity) (CDK7): moderately
CDK9 Kd (direct binding affinity) (CDK9): poorly
CKIα affinity (CKIα [3]): low CKIα affinity
affinity to CKIε (CKIε): high affinity
GSK3α/β affinity (GSK3α/β): high GSK3α/β affinity
Structure (SMILES): Cn1ncc(-c2nc(N[C@H]3CC[C@H](n4cccn4)CC3)ncc2Cl)c1CC1CC1 [A64, N-((1R,4R)-4-(1H-pyrazol-1-yl)cyclohexyl)-5-chloro-4-(5-(cyclopropylmethyl)-1-methyl-1H-pyrazol-4-yl)pyrimidin-2-amine]
p53 induction (p53 in RKO cells): only induces p53 at a high concentration
leukemia cell apoptosis [1]: but not by A64 or midostaurin

Structure (SMILES): CN(C)C/C=C/C(=O)Nc1ccc(C(=O)Nc2cccc(Nc3ncc(Cl)c(-c4c[nH]c5ccccc45)n3)c2)cc1 [THZ1]
pSer2/5 CTD ([4]; MV4–11, 4 hr, single agent): reduced the pSer2/5 CTD
DDR, p53, MDM2 and caspase 3 activation [4]: little effect on DDR, p53, and caspase 3 activation

CDK7 Kd (direct binding affinity) (CDK7): low nM Kd values
inhibition of CDK7 (TFIIH) in binding screen (CDK7; Figure S4B): high inhibition
inhibition of CDK11a in binding screen (CDK11a): hardly any inhibition
CDK9 Kd (direct binding affinity) (CDK9): low nM Kd values
inhibition of CDK9 (P-TEFb) in binding screen (CDK9; Figure S4B): high inhibition
inhibition of CDK19 in binding screen (CDK19): hardly any inhibition
inhibition of CDK8 in binding screen (CDK8): hardly any inhibition
inhibition of CDK13 in binding screen (CDK13): hardly any inhibition
inhibition of CDK11b in binding screen (CDK11b): hardly any inhibition
Structure (SMILES): Cn1ncc(-c2nc(NC3CCC(N)CC3)ncc2F)c1CC1CC1 [A86, (1R,4R)-N^1-(4-(5-(cyclopropylmethyl)-1-methyl-1H-pyrazol-4-yl)-5-fluoropyrimidin-2-yl)cyclohexane-1,4-diamine]
AML cell killing after short exposure [5]: sufficient to induce significant AML cell killing
effect on DDR, p53, MDM2, MYC, MCL1 protein levels (WB) [6]: abolished the expression of MYC, MDM2, and the anti-apoptotic oncogene MCL1
concentration highly effective in inducing leukemia cell apoptosis [2]: ≤ 160 nM
leukemic cell counts (GFP+) in BM and peripheral blood ([7]; 16 hr post single oral dose): 5%–10%
in vivo signaling in leukemic cells after single oral treatment ([7]; A51 20 mg/kg 3 and 6 hr, A86 10 mg/kg 5 hr, spleen AML cells WB): phospho-CTD inhibition with downregulation of MCL1 and activation of p53, DDR, and caspase 3
effect on mRNA expression (MYC, MDM2, Wnt targets) [8]: marked reduction in mRNA expression of MYC and MDM2
Pol II CTD phosphorylation at Ser2 and Ser5 [9]: marked reduction
Pol II CTD phosphorylation at Ser2 and Ser5 [10]: marked reduction
Myc, Mdm2, and Mcl1 mRNA expression (Myc, Mdm2, Mcl1 mRNA): significant reduction of Myc, Mdm2, and Mcl1 mRNA expression
leukemia cell apoptosis [1]: leukemia cell apoptosis
IC50 ([1]; read-out: IC50 of killing effect, all 5 patient samples): 20 to 50 nM
ex vivo apoptotic killing of cKit^HiCD11b^Low progenitors [11]: superior to midostaurin

Structure (SMILES): Cn1ncc(-c2nc(NC3CCC(NCc4cn[nH]c4)CC3)ncc2Cl)c1CC1CC1 [A75, (1R,4R)-N^1-((1H-pyrazol-4-yl)methyl)-N^4-(5-chloro-4-(5-(cyclopropylmethyl)-1-methyl-1H-pyrazol-4-yl)pyrimidin-2-yl)cyclohexane-1,4-diamine]
concentration highly effective in inducing leukemia cell apoptosis [2]: ≤ 160 nM

Structure (SMILES): Cc1cccc2c1CN([C@H]1CCCC(=O)NC1=O)C2=O [BTX161, (S)-3-(4-methyl-1-oxoisoindolin-2-yl)azepane-2,7-dione]
effect on DDR, p53, MDM2, MYC, MCL1 protein levels (WB) [6]: activates DDR and p53, while stabilizing the p53 antagonist MDM2
CKIα degradation (CKIα [12]): mediates degradation of CKIα better than lenalidomide
effect on mRNA expression (MYC, MDM2, Wnt targets) [8]: upregulated all the Wnt targets including MYC and did not affect MDM2 mRNA expression
DDR, p53, MDM2 and caspase 3 activation [4]: augmented p53 and MDM2 protein expression
